From ChEMBL document CHEMBL4387738 (Bioorg Med Chem Lett, 2019)
Each block holds one compound with its values, some of them ahead of it. Activity calls are given as the source filed them. The rule behind the calls is not given here.

How the values were obtained:
HCT-116 [1] = assay: Induction of apoptosis in human HCT116 cells assessed as late apoptotic cells at 5 to 25 uM incubated for 24 hrs by Annexin-V-FITC/propidium iodide staining based flow cytometric method relative to taxol; type: functional, cell-based
How it was run: (§1)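 HCT116 cells exposed to 5, 10 or 25 μM for 24 h, then stained with annexin V and propidium iodide and analysed by flow cytometry. DMSO was the negative control and Taxol the apoptosis control. Total apoptosis counted all annexin V-positive cells, early apoptosis was annexin V-positive/PI-negative, and late apoptosis was annexin V/PI double-positive.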

[2] = target: Endoplasmic reticulum chaperone BiP (Homo sapiens) (UniProt P11021); assay: Inhibition of GRP78 (26 to 636 residues) (unknown origin) expressed in Escherichia coli BL21 DE3 cells pre-incubated for 10 mins before FITC-NRLLLTG fluorescent peptide addition in presence of 20 uM ADP followed by further incubation for 2 hrs by fluorescence polarization assay
How it was run: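 Fluorescence polarization competition assay in 384-well format. Full-length GRP78 (0.75 μM) was held in the ADP-bound closed state with FITC-NRLLLTG (100 nM), and loss of polarization was read. DMSO was the negative control and heat-denatured GRP78 the positive control. IC50 was taken from a 10-point dose response.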

HCT-116 [3] = assay: Induction of autophagy in human HCT116 cells assessed as reduction in p62 level at 2 to 10 uM after 16 hrs by Western blot analysis
HCT-116 [4] = assay: Induction of apoptosis in human HCT116 cells assessed as increase in early apoptotic cells at 5 to 25 uM incubated for 24 hrs by Annexin-V-FITC/propidium iodide staining based flow cytometric method relative to taxol; type: functional, cell-based; how it was run: as §1
HCT-116 [5] = assay: Induction of apoptosis in human HCT116 cells at 5 to 25 uM incubated for 24 hrs by Annexin-V-FITC/propidium iodide staining based flow cytometric method; type: functional, cell-based; how it was run: as §1
HCT-116 [6] = assay: Induction of apoptosis in human HCT116 cells assessed as increase in apoptotic cells at 25 uM incubated for 24 hrs by Annexin-V-FITC/propidium iodide staining based flow cytometric method relative to taxol; type: functional, cell-based; how it was run: as §1
HCT-116 [7] = assay: Induction of apoptosis in human HCT116 cells 25 uM incubated for 16 to 48 hrs by Annexin-V-FITC/propidium iodide staining based flow cytometric method; type: functional, cell-based; conditions: TDE = time-dependent effect
How it was run: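 Time course in HCT116 cells. After treatment, cells were stained with annexin V and propidium iodide and analysed by flow cytometry. Early apoptosis was scored as annexin V+/PI−, late apoptosis as annexin V+/PI+. DMSO served as the negative control and Taxol as the apoptosis control.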

HCT-116 [8] = assay: Induction of autophagy in human HCT116 cells assessed as increase in LC3-2 level at 2 to 10 uM after 16 hrs by Western blot analysis
HCT-116 [9] = assay: Induction of apoptosis in human HCT116 cells assessed as apoptotic cells at 10 uM incubated for 24 hrs by Annexin-V-FITC/propidium iodide staining based flow cytometric method relative to taxol; type: functional, cell-based; how it was run: as §1
[10] = Inhibition of bacterial DnaK pre-incubated for 10 mins before FITC-NRLLLTG fluorescent peptide addition in presence of 20 uM ADP followed by further incubation for 2 hrs by fluorescence polarization assay; design: species or system Bacteria
How it was run: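 Repeat of the GRP78 fluorescence-polarization substrate-binding assay with the bacterial HSP70 DnaK in place of GRP78. The FITC-NRLLLTG peptide binds the substrate-binding domain in the ADP-bound closed state, raising polarization; inhibitors keep polarization low. Compound was tested in dose response and the IC50 derived. DnaK construct and concentration are not given.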

HCT-116 [11] = assay: Induction of autophagy in human HCT116 cells assessed as reduction in LC3-1 level at 2 to 10 uM after 16 hrs by Western blot analysis

Endoplasmic reticulum chaperone BiP (Homo sapiens), sequence (P11021 whole entry, the tested form may be a part): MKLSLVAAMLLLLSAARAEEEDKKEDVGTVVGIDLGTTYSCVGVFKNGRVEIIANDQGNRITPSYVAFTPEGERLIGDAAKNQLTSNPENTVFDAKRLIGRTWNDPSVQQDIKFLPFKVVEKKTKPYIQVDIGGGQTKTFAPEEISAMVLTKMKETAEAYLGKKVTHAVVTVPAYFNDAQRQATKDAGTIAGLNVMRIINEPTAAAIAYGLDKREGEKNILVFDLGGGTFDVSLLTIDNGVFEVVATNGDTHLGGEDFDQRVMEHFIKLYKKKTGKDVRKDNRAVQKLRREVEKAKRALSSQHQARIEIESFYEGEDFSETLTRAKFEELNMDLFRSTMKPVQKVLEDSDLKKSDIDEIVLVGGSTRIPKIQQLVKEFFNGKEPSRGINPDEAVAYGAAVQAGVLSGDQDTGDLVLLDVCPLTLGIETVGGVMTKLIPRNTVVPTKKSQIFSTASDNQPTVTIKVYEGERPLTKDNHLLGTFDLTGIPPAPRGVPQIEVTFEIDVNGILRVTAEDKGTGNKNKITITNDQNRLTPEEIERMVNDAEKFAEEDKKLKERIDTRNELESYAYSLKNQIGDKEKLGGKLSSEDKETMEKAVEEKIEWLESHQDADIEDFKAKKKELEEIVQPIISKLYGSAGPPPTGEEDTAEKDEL

inhibition [2]: Active
Structure (SMILES): Oc1c(Cl)cc(Cl)c(Cl)c1Sc1c(O)c(Cl)cc(Cl)c1Cl

inhibition [2]: Dose-dependent effect
IC50 [10]: 51.6 µM
Structure (SMILES): Oc1c(Cl)cc(Cl)c(Cl)c1Cc1c(O)c(Cl)cc(Cl)c1Cl [HEXACHLOROPHENE]
Activity (HCT-116 [3]): Active
Activity (HCT-116 [4]): Active
Activity (HCT-116 [5]): Dose-dependent effect
Activity (HCT-116 [1]): Active
Activity (HCT-116 [6]): Active
Activity (HCT-116 [7]): Tde
Activity (HCT-116 [8]): Active
Activity (HCT-116 [9]): Active
Activity (HCT-116 [11]): Active

Continued, compound first:

Structure (SMILES): CC(=O)O[C@H]1C(=O)[C@@]2(C)[C@H]([C@H](OC(=O)c3ccccc3)[C@]3(O)C[C@H](OC(=O)[C@H](O)[C@@H](NC(=O)c4ccccc4)c4ccccc4)C(C)=C1C3(C)C)[C@]1(OC(C)=O)CO[C@@H]1C[C@@H]2O
Activity (HCT-116 [1]): Active

Structure (SMILES): Oc1c(Cl)cc(Cl)cc1Cc1cc(Cl)cc(Cl)c1O
inhibition [2]: Active

Structure (SMILES): Oc1c(Cl)cc(Cl)cc1Sc1cc(Cl)cc(Cl)c1O
inhibition [2]: Active
